Experimental data published in ChEMBL document CHEMBL4834420, “Projected Dose Optimization of Amino- and Hydroxypyrrolidine Purine PI3Kδ Immunomodulators” (J Med Chem, 2021).
In brackets after ≈: the same amount, converted by molar mass.

How the values were obtained:
[1] = Unbound Trough plasma concentration Brown Norway rat at 10 mg/kg, po; assay type: ADME, organism-based; details: in vivo
[2] = Oral bioavailability in Wistar Han rat; assay type: ADME, organism-based; details: in vivo
[3] = Intrinsic clearance in Beagle dog at 0.25 mg/kg, iv or 0.5 mg/kg, po; assay type: ADME, organism-based, Canis lupus familiaris; details: in vivo
[4] = Half life in C57BL/6 mouse; assay type: ADME; details: in vivo
[5] = Unbound volume of distribution in C57BL/6 mouse; assay type: ADME; details: in vivo
[6] = biological target: T1, Phosphatidylinositol 4,5-bisphosphate 3-kinase catalytic subunit delta isoform (Mus musculus) (UniProt O35904); assay: Inhibition of PI3Kdelta in Foxp3-GFP C57BL/6 mouse assessed as reduction in Treg population at 30 to 100 mg/kg administered upto 7 days; assay type: organism-based; design: scale not given: the % may be the effect or the level left; details: dose 30-100 mg/kg, time day <=7
T1 sequence (whole entry): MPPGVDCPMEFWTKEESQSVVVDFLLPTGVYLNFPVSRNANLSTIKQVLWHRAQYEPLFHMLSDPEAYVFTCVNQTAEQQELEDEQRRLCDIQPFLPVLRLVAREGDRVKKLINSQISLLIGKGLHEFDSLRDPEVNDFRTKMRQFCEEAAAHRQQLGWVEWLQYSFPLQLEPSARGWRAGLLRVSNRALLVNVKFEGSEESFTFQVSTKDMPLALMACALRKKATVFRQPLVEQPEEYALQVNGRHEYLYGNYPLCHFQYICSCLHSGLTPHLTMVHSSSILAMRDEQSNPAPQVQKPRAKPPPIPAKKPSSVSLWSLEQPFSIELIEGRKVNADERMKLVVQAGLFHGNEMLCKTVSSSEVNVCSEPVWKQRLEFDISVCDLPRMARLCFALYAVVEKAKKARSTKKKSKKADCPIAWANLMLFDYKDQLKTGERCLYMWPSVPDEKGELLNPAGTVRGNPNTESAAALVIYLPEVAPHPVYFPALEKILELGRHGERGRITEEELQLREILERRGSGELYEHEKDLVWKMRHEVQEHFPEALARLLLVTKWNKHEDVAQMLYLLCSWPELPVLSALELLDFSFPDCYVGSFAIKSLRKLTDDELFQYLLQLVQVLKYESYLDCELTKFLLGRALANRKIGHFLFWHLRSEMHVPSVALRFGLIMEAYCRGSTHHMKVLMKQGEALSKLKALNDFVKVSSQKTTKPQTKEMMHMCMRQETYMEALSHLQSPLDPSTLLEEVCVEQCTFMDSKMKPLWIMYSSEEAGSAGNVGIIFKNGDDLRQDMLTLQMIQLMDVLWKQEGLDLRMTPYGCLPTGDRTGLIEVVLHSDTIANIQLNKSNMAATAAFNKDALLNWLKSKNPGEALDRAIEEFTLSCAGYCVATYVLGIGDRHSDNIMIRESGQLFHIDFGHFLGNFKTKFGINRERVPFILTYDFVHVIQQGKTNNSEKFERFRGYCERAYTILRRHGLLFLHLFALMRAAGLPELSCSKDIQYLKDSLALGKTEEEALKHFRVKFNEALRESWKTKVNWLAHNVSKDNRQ
Summary of the method: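 C57BL/6 Foxp3-GFP reporter mice were dosed at 30 and 100 mg/kg/day for up to 7 days. Treg population was monitored by bioluminescence imaging 10 min after ip injection of 3 mg luciferin. Radiance was quantified as photons/s/cm²/steradian. Diphtheria toxin served as a positive control.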

[7] = Solubility of the compound at pH 7.4; assay type: physicochemical; details: buffer
[8] = Cmax in C57BL/6 mouse at 100 mg/kg; assay type: ADME, organism-based; design: dose 100 mg/kg; details: in vivo
[9] = biological target: T2, Phosphatidylinositol 4,5-bisphosphate 3-kinase catalytic subunit delta isoform (Homo sapiens, UniProt O00329); assay: Inhibition of PI3Kdelta in human Ramos cells assessed as reduction in anti-IgM-antibody-induced phosphorylation of AKT at Ser473 residue preincubated for 20 mins followed by anti-IgM antibody stimulation and measured after 30 mins by alphascreen assay; assay type: cell-based
T2 sequence (O00329 whole entry): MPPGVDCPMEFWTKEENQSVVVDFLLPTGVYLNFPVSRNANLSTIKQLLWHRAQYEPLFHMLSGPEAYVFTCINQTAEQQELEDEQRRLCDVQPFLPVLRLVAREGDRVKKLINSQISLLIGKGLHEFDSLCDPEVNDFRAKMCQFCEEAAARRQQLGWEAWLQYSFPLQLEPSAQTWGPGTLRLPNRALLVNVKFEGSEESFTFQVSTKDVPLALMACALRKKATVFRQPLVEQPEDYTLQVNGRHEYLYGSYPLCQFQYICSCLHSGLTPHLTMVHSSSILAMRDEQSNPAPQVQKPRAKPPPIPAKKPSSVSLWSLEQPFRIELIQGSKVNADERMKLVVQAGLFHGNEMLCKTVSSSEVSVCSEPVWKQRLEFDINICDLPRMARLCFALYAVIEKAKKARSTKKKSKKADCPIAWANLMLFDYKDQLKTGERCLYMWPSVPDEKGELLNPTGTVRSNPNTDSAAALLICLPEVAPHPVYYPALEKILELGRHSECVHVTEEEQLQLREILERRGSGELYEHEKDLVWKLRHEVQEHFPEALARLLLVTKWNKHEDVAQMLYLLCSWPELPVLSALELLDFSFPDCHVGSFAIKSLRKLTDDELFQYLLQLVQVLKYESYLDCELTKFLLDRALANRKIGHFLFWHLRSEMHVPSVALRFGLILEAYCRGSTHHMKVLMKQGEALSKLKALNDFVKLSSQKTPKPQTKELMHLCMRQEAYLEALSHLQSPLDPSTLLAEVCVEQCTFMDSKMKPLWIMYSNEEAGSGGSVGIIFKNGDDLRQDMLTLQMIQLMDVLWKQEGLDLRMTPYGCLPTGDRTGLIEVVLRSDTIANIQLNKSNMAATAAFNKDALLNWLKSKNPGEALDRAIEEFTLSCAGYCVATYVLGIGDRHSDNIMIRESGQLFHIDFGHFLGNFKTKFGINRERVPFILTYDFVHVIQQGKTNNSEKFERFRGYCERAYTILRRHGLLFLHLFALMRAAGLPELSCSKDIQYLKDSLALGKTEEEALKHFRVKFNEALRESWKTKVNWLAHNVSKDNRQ

[10] = biological target: T2, Phosphatidylinositol 4,5-bisphosphate 3-kinase catalytic subunit delta isoform; assay: Inhibition of PI3Kdelta in human whole blood assessed as reduction in anti-CD79b antibody-induced CD69 expression preincubated for 60 mins followed by anti-CD79b antibody stimulation and measured after 3 hrs by FACS analysis; assay type: tissue-based
[11] = Inhibition of dog PI3Kdelta; design: species or system Canis lupus familiaris
[12] = biological target: Sodium channel protein type 5 subunit alpha (Homo sapiens, UniProt Q14524); assay: Inhibition of Nav1.5 (unknown origin)
Chain of Sodium channel protein type 5 subunit alpha (Q14524 whole entry): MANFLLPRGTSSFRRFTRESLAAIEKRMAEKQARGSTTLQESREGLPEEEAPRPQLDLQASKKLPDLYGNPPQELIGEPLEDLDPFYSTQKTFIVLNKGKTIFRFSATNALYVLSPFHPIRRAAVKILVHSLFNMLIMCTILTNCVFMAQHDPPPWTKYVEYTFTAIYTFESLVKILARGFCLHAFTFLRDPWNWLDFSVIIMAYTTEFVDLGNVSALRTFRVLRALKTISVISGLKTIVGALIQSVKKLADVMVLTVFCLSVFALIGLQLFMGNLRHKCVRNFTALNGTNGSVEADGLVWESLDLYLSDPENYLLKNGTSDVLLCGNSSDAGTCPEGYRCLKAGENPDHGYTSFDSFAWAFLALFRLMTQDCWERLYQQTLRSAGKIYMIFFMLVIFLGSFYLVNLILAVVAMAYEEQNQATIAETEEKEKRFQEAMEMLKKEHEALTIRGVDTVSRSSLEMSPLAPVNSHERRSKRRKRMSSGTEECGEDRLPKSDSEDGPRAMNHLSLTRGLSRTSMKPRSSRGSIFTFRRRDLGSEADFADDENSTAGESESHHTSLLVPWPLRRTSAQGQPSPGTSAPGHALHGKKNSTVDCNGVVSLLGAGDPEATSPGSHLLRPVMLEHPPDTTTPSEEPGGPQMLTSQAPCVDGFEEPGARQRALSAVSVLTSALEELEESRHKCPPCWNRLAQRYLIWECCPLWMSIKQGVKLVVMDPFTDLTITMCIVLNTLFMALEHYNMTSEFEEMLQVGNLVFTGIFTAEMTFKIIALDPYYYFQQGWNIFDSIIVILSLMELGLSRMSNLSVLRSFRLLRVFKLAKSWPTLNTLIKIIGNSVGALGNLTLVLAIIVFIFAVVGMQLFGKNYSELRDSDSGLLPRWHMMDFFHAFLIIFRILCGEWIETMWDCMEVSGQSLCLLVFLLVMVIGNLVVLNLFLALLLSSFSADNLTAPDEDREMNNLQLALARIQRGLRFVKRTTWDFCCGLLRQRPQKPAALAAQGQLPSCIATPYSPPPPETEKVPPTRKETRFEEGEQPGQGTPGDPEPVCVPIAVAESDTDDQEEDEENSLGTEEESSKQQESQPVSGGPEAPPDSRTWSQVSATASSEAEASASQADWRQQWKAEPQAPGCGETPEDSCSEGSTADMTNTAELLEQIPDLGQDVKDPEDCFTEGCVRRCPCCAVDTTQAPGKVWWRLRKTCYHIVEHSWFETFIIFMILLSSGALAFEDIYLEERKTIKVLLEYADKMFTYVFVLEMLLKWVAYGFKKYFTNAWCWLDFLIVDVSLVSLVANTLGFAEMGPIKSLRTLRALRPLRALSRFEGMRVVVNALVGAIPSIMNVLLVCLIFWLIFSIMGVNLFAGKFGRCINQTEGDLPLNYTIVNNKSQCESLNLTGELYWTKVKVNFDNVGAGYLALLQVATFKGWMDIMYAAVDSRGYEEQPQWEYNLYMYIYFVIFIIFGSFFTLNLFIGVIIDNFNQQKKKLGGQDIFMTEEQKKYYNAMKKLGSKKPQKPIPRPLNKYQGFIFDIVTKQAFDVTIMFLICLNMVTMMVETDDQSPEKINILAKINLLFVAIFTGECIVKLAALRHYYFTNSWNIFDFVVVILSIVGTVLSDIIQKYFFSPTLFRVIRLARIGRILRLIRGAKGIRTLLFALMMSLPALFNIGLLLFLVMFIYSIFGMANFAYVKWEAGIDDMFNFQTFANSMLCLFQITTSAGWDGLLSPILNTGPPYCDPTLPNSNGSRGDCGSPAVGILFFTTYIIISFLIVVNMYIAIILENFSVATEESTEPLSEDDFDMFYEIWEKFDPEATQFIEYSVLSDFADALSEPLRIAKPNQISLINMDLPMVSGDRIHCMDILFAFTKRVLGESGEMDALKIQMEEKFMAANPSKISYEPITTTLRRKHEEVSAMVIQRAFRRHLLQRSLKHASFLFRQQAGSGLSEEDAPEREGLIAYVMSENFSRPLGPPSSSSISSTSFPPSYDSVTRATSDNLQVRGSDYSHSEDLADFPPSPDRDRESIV

fCmin [1]: 8 nM
bioavailability [2]: 55%
CL [3]: 6.2 mL/min/kg
half-life [4]: 48 min
Vdu [5]: 0.4 L/kg
Activity [6]: 70%
solubility [7]: 15 mg/mL (≈ 38.2 mM)
Cmax [8]: 33 µM
IC50 [9]: 20 nM
IC50 [10]: 65 nM
IC50 [11]: 2.5 nM
SMILES: CCn1c(-c2cnc(C)nc2)nc2c(N[C@H]3CCN(C(=O)C4CC4)C3)ncnc21
IC50 [12]: > 50000 nM
